The values that follow come from ChEMBL document CHEMBL3414544, “PAINS in the assay: chemical mechanisms of assay interference and promiscuous enzymatic inhibition observed during a sulfhydryl-scavenging HTS” (J Med Chem, 2015).

Data set [1] addresses T1, Histone acetyltransferase RTT109 (Saccharomyces cerevisiae (strain ATCC 204508 / S288c) (Baker's yeast)) (UniProt Q07794).
T1 sequence (whole entry): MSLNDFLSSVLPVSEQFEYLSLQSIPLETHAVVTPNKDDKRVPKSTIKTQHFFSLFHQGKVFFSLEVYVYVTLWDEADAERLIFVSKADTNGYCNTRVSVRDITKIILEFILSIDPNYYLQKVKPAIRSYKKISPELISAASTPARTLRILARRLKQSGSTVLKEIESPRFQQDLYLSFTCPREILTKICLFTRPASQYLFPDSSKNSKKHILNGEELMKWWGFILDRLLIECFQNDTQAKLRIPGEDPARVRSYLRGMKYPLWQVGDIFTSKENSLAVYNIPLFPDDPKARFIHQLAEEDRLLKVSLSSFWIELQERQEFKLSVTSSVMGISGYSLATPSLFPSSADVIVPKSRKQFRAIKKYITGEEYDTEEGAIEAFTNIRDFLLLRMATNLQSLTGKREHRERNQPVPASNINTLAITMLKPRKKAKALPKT
Description: Inhibition of Vps75-stimulated recombinant Saccharomyces cerevisiae histone acetyltransferase Rtt109 assessed as H3K56 acetylated product at […] after 45 mins by Slot bolt inhibiton assay.

In data set [2] the target is T1, Histone acetyltransferase RTT109 (Saccharomyces cerevisiae (strain ATCC 204508 / S288c) (Baker's yeast)). As to the kind of experiment: Inhibition of Vps75-stimulated recombinant Saccharomyces cerevisiae histone acetyltransferase Rtt109 assessed as H3K27 acetylated product at […] after 45 mins by Slot bolt inhibiton assay.
Data set [3] can be described thus: Fluorescence quenching assessed as fluorescence signal reduction at 10 uM after 10 mins. Format: physicochemical. In a few lines: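 CPM (20 μM final) and CoA (5 μM final) reacted to completion in assay buffer (stable plateau, usually ~5 min); adduct solution added to wells preplated with compound; shaken 5 min, equilibrated 5 min at room temperature; fluorescence intensity read as percent signal reduction versus DMSO controls. Flagged as quencher at >20% signal reduction at 10 μM final compound.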

A short description of data set [4]: Fluorescence quenching in HTS buffer assessed as fluorescence signal reduction at 10 uM after 10 mins. Format: physicochemical.
Data set [5] is described as follows: Fluorescence quenching in HTS buffer with […] CoA assessed as fluorescence signal reduction at 10 uM after 10 mins. The class given is physicochemical.
The nature of data set [6]: Fluorescence quenching in HTS buffer with 20 uM 7-diethylamino-3-(4'-maleimidyl-phenyl)-4-methylcoumarin assessed as fluorescence signal reduction at 10 uM after 10 mins. The class given is physicochemical.

Each structure is given as a SMILES string. Calls of active or inactive are those of the source.

In the case of `Cc1ccc(-c2nc(Nc3ccccc3)s[n+]2CS(=O)(=O)c2ccccc2)cc1.[Cl-]`, the outcome in data set [1] and in data set [2] was Active. Further, the Activity result in data set [3], in data set [4], in data set [5] and in data set [6] was “Not Active” throughout.
In the case of `Cc1occc1-c1nnc(SC2=CS(=O)(=O)c3ccccc32)o1`, the result in data set [1] and in data set [2] was Active. The Activity entry in data set [3], in data set [4], in data set [5] and in data set [6] was “Not Active” throughout.
In the case of `[O-][Cl+3]([O-])([O-])[O-].c1ccc(C[n+]2sc(N(c3ccccc3)c3ccccc3)nc2-c2ccccc2)cc1`, the result in data set [1] and in data set [2] was Active. Besides, the Activity entry in data set [3], in data set [4], in data set [5] and in data set [6] was “Not Active” each time.
Regarding `O=S(=O)(Nc1cc(Br)c(O)c2ccccc12)c1ccc2ccccc2c1`, the result in data set [1] was Active. Moreover, the result in data set [2] was inactive. Further, the Activity result in data set [3], in data set [4], in data set [5] and in data set [6] was “Not Active” in each case.
Turning to `O=S1(=O)C=C(Sc2nn(-c3ccccc3)c(=S)s2)c2ccccc21`, the result in data set [1] and in data set [2] was Active. In addition, the Activity entry in data set [3], in data set [4], in data set [5] and in data set [6] was “Not Active” throughout.
`O=c1[nH]c(Sc2c([N+](=O)[O-])cc(Br)c3nsnc23)nc2ccccc12`: the outcome in data set [1] and in data set [2] was Active. Also, the Activity result in data set [3], in data set [4], in data set [5] and in data set [6] was “Not Active” throughout.
For the compound `Cc1nnc(SC2CC(=O)N(c3ccc(Br)cc3)C2=O)s1` (stereo unspecified), the outcome in data set [1] and in data set [2] was Active. Further, the Activity result in data set [3], in data set [4], in data set [5] and in data set [6] was “Not Active” throughout.
In the case of `CC(C)c1ccc(S(=O)(=O)Nc2ccc(O)c(Br)c2)cc1`, the outcome in data set [1] and in data set [2] was inactive. Also, the Activity result in data set [3], in data set [4], in data set [5] and in data set [6] was “Not Active” in each case.
For the compound `COc1ccc(N2C(=O)CC(Sc3nnc(-c4ccccc4)o3)C2=O)cc1` (stereo unspecified), the outcome in data set [1] and in data set [2] was Active. Besides, the Activity result in data set [3], in data set [4], in data set [5] and in data set [6] was “Not Active” in each case.
For `O=C1CC(Sc2nnc(-c3ccccc3)[nH]2)C(=O)N1c1ccc(Oc2ccccc2)cc1` (stereo unspecified), the outcome in data set [1] and in data set [2] was Active. For the same compound, the Activity result in data set [3], in data set [4], in data set [5] and in data set [6] was “Not Active” each time.
On to `Cc1ccc(S(=O)(=O)C[n+]2sc(N(c3ccccc3)c3ccccc3)nc2-c2ccccc2)cc1`, for which the result in data set [1] and in data set [2] was inactive.
For the compound `O=[N+]([O-])c1ccc(Sc2cccc(Cl)c2)c2nonc12`, the result in data set [1] and in data set [2] was Active.
`c1ccc(C[n+]2sc(Nc3ccccc3)nc2-c2ccccc2)cc1`: the outcome in data set [1] and in data set [2] was Active.
